Key:
Setaria viridis = test: Herbicidal activity against Setaria viridis assessed as growth inhibition at 150 g ai/ha using post-emergence protocol under greenhouse conditions measured 15 days after compound treatment; assay type: functional; conditions: 360 h, read-out: GI
Method in brief: (§1)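 Grass weeds were grown in pots in the greenhouse and sprayed post-emergence at the 1-leaf stage. The spray was formulation concentrate diluted in water. Soil was clay, pH 6.5, 1.6% organic matter, 37.3% clay particles, CEC 12.1 mol/kg. The g.ai/ha rate was active ingredient over pot surface area. Controls were untreated and DMF-treated seedlings.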

Echinochloa crus-galli = test: Herbicidal activity against Echinochloa crus-galli (barnyard grass) assessed as growth inhibition at 150 g ai/ha using post-emergence protocol under greenhouse conditions measured 15 days after compound treatment; assay type: functional; conditions: 360 h, read-out: GI; method in brief: as §1
Eclipta prostrata = test: Herbicidal activity against Eclipta prostrata assessed as growth inhibition at 150 g ai/ha using post-emergence protocol under greenhouse conditions measured 15 days after compound treatment; assay type: functional; conditions: 360 h, read-out: GI
Method in brief: (§2)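 Post-emergence greenhouse spray on pot-grown broadleaf weeds at the 2-leaf stage. Formulation concentrates were diluted with water. Soil was clay, pH 6.5, 1.6% organic matter, 37.3% clay particles, CEC 12.1 mol/kg. The rate was total active ingredient divided by pot surface area. Untreated seedlings and DMF-treated seedlings served as controls.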

Digitaria sanguinalis = test: Herbicidal activity against Digitaria sanguinalis (hairy crabgrass) assessed as growth inhibition at 150 g ai/ha using post-emergence protocol under greenhouse conditions measured 15 days after compound treatment; assay type: functional; conditions: 360 h, read-out: GI; method in brief: as §1
Brassica juncea = test: Herbicidal activity against Brassica juncea assessed as growth inhibition at 150 g ai/ha using post-emergence protocol under greenhouse conditions measured 15 days after compound treatment; assay type: functional; conditions: 360 h, read-out: GI; method in brief: as §2
Chenopodium album = test: Herbicidal activity against Chenopodium album assessed as growth inhibition at 150 g ai/ha using post-emergence protocol under greenhouse conditions measured 15 days after compound treatment; assay type: functional; conditions: 360 h, read-out: GI; method in brief: as §2
[1] = molecular target: T1, Protoporphyrinogen oxidase (Homo sapiens, UniProt P50336); test: Inhibition of Homo sapiens (human) protoporphyrinogen oxidase
T1 sequence (P50336 whole entry): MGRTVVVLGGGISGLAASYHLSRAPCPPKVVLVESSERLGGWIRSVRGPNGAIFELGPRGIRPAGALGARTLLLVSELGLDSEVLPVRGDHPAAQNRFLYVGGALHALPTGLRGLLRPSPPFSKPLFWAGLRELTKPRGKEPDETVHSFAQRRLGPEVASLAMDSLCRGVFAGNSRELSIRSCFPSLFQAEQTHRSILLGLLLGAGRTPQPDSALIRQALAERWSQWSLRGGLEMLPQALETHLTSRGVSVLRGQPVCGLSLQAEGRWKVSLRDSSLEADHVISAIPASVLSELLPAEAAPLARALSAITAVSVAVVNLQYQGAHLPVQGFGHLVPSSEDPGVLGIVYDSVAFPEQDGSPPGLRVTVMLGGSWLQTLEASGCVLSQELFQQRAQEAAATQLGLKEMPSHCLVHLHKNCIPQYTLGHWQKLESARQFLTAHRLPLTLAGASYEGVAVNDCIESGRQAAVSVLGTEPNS

Amaranthus retroflexus = test: Herbicidal activity against Amaranthus retroflexus assessed as growth inhibition at 150 g ai/ha using post-emergence protocol under greenhouse conditions measured 15 days after compound treatment; assay type: functional; conditions: 360 h, read-out: GI; method in brief: as §2

Row | Structure (SMILES) | Ki ([1]; read-out: Ki) [µM] | Ki ([1]; read-out: pKi (converted)) [µM] | inhibition of growth at 150 g/ha (Setaria viridis) [%] | inhibition of growth at 150 g/ha (Echinochloa crus-galli) [%] | inhibition of growth at 150 g/ha (Eclipta prostrata) [%] | inhibition of growth at 150 g/ha (Digitaria sanguinalis) [%] | inhibition of growth at 150 g/ha (Brassica juncea) [%] | inhibition of growth at 150 g/ha (Chenopodium album) [%] | inhibition of growth at 150 g/ha (Amaranthus retroflexus) [%]
1 | COc1cc(N2C(=O)C3CCCCC3C2O)c(F)cc1Cl (stereo not drawn) | 131 | – | < 50 | < 50 | < 50 | < 50 | < 50 | < 50 | < 50
2 | CCOC(=O)C(C)Oc1cc(N2C(=O)C3CCCCC3C2O)c(F)cc1Cl (stereo not drawn) | 48.1 | – | < 50 | < 50 | < 50 | < 50 | < 50 | < 50 | < 50
3 | CCOc1cc(Cl)c([N+](=O)[O-])cc1N1C(=O)C2=C(CCCC2)C1O (stereo not drawn) | 359 | – | < 50 | < 50 | 50 | < 50 | < 50 | 50 | > 80
4 | C#CCOc1cc(N2C(=O)C3CCCCC3C2O)c(F)cc1Cl (stereo not drawn) | 63.6 | – | < 50 | < 50 | < 50 | < 50 | < 50 | < 50 | < 50

The next compounds have a lower Ki ([1]; read-out: Ki) than those just listed; values first:

Row | Ki ([1]; read-out: Ki) [µM] | Ki ([1]; read-out: pKi (converted)) [µM] | Structure (SMILES) | inhibition of growth at 150 g/ha (Setaria viridis) [%] | inhibition of growth at 150 g/ha (Echinochloa crus-galli) [%] | inhibition of growth at 150 g/ha (Eclipta prostrata) [%] | inhibition of growth at 150 g/ha (Digitaria sanguinalis) [%] | inhibition of growth at 150 g/ha (Brassica juncea) [%] | inhibition of growth at 150 g/ha (Chenopodium album) [%] | inhibition of growth at 150 g/ha (Amaranthus retroflexus) [%]
5 | 0.12 | – | C=CCOc1cc(N2CC3=C(CCCC3)C2=O)c(F)cc1Cl | > 80 | > 80 | 100 | > 80 | > 80 | 100 | 100
6 | 4.49 | – | COc1cc(N2C(=O)C3=C(CCCC3)C2OC)c(F)cc1Cl (stereo not drawn) | 50 | 50 | 50 | 50 | 50 | > 80 | > 80
7 | 44.8 | 45.7 | C=CCOc1cc(N2C(=O)C3CCCCC3C2O)c(F)cc1Cl (stereo not drawn) | < 50 | < 50 | < 50 | < 50 | < 50 | < 50 | < 50
8 | 0.095 | – | CCCOc1cc(N2CC3=C(CCCC3)C2=O)c(F)cc1Cl | > 80 | > 80 | 100 | > 80 | > 80 | 100 | > 80
9 | 0.2 | – | CCOc1cc(N2CC3=C(CCCC3)C2=O)c(F)cc1Cl | > 80 | > 80 | 50 | > 80 | 50 | 100 | > 80

— ChEMBL document CHEMBL3046018, “Design, syntheses and 3D-QSAR studies of novel N-phenyl pyrrolidin-2-ones and N-phenyl-1H-pyrrol-2-ones as protoporphyrinogen oxidase inhibitors” (Bioorg Med Chem, 2010)
